Laboratory results: the M2OR odorant receptor database

Columns and labels:
Details in all cases: stereoisomer not certain
[1] = molecular target: T1, UniProt Q8VFP5
T1 sequence (whole entry): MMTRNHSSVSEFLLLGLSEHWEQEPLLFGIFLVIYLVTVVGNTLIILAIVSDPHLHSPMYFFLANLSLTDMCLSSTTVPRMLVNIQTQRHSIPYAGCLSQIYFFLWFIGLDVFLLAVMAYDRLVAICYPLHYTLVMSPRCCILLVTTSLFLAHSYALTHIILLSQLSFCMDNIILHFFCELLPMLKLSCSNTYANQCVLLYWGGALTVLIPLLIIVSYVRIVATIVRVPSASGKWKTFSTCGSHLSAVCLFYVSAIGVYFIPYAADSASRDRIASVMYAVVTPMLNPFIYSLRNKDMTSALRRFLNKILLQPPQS
How it was run: (§1)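 Each entry records the cell line, G-protein, co-transfected protein and tags used. Methods varied with the source, often transient luciferase assays in mammalian cell lines. A receptor–molecule pair is called responsive (active) if the original authors judged its signal statistically different from baseline and non-responsive (inactive) otherwise.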

[2] = molecular target: T2, UniProt Q8VFZ6
T2 sequence (whole entry): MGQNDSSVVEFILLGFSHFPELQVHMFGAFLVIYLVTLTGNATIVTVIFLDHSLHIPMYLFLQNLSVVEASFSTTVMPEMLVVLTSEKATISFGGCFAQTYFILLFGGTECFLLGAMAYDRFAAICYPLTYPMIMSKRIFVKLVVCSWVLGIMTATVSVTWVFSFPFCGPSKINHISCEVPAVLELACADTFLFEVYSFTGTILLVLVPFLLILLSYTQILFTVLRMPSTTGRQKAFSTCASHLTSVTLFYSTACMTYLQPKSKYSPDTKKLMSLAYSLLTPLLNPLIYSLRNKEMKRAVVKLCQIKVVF
How it was run: as §1

[3] = molecular target: T3, UniProt Q8VG01
T3 sequence (whole entry): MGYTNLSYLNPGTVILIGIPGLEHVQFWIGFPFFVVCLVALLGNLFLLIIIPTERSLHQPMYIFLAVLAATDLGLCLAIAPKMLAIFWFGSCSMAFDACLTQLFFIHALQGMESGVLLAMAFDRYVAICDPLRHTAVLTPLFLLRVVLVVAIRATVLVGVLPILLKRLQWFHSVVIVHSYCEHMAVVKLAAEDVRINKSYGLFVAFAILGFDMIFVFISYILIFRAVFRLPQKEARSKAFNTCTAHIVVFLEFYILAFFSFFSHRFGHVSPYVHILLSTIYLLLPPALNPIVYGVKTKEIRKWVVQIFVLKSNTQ
How it was run: as §1

[4] = molecular target: T4, UniProt Q8VG22
T4 sequence (whole entry): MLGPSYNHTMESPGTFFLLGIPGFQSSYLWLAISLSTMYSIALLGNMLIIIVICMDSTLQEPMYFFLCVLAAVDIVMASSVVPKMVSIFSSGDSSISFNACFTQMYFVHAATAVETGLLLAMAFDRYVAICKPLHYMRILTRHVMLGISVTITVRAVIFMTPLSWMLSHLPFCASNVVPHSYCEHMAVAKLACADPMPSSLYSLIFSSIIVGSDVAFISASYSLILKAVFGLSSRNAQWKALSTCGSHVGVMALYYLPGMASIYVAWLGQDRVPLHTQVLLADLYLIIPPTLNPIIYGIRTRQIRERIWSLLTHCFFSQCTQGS
How it was run: as §1

[5] = molecular target: UniProt Q8VG26
How it was run: as §1

[6] = molecular target: UniProt Q8VFQ6
How it was run: as §1

Chain of UniProt Q8VG26 (Q8VG26 as listed by the source): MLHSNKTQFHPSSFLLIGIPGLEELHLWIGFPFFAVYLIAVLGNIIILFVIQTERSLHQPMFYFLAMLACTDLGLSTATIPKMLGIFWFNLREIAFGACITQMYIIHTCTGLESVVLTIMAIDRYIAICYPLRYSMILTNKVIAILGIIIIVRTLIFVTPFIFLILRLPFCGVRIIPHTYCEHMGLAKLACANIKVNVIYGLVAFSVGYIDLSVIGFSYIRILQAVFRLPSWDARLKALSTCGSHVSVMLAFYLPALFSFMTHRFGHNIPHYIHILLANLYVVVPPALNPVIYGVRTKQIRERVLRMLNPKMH
Chain of UniProt Q8VFQ6 (Q8VFQ6 as listed by the source): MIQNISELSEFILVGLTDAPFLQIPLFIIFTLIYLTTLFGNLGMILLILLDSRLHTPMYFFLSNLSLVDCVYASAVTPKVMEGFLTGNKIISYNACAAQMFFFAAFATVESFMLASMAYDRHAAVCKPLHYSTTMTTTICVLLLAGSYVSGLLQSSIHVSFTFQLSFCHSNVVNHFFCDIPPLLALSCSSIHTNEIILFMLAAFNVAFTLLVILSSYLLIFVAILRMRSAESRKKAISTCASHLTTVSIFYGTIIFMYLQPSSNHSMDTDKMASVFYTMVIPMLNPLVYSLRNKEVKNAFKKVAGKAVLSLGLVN

SMILES | odorant receptor agonist call [1] | odorant receptor agonist call [2] | odorant receptor agonist call [3] | odorant receptor agonist call [4] | odorant receptor agonist call [5] | odorant receptor agonist call [6]
CCCCCCCCCCO | inactive | inactive | inactive | inactive | – | –
CCCC(=O)C(C)=O | inactive | inactive | inactive | active | – | –
CC(=O)OCC=C(C)C | inactive | inactive | inactive | inactive | – | –
CCOC(=O)C(C)C | inactive | inactive | inactive | inactive | – | –
O=C(c1ccccc1)c1ccccc1 | inactive | inactive | inactive | inactive | – | –
CCCCCC1=C(C)CCC1=O | inactive | inactive | inactive | active | – | –
CCCCCCCC(C)=O | inactive | inactive | inactive | inactive | – | –
CCCCCCC(C)=O | inactive | inactive | inactive | inactive | – | –
CCCCCCOC(C)=O | inactive | inactive | inactive | inactive | – | –
C=C(C)C1CCC(C)C(=O)C1 (centres undefined) | inactive | inactive | inactive | active | – | –
CCC(=O)C(=O)CC | inactive | inactive | inactive | active | – | –
CC(C)=CCCC(C)CCO (centres undefined) | inactive | inactive | inactive | inactive | – | –
CC(=O)Oc1ccccc1 | inactive | inactive | inactive | active | – | –
CCCCCC=O | inactive | inactive | inactive | inactive | – | –
c1ccccc1 | inactive | inactive | inactive | inactive | – | –
CCCCC(=O)CC | inactive | inactive | inactive | inactive | – | –
CCCCCCCCC(=O)O | inactive | inactive | inactive | inactive | inactive | –
CCCCCCCCCS | inactive | active | inactive | inactive | – | –
CCCCCCCCS | inactive | inactive | inactive | inactive | – | –
O=C1Cc2ccccc2O1 | inactive | inactive | inactive | active | – | –

SMILES | odorant receptor agonist call [1] | odorant receptor agonist call [2] | odorant receptor agonist call [3] | odorant receptor agonist call [4] | odorant receptor agonist call [5] | odorant receptor agonist call [6]
COc1cc(C(=O)O)ccc1O | inactive | inactive | inactive | inactive | – | –
CCCCCOC(=O)CCCCC | inactive | inactive | inactive | inactive | – | –
CCCCCCCCCC(=O)[O-].[H+] | inactive | inactive | inactive | inactive | – | –
CC(=O)OCc1ccccc1 | inactive | inactive | inactive | active | – | –
CCCCOC=O | inactive | inactive | inactive | inactive | – | –
CC(C)=CCCC(C)=CCO | inactive | active | inactive | inactive | – | –
O=C1CCOc2ccccc21 | inactive | inactive | inactive | active | – | inactive
CC12CCC(CC1=O)C2(C)C (centres undefined) | inactive | inactive | inactive | inactive | – | –
C=CCOC(=O)CCCCCC | inactive | inactive | inactive | inactive | – | –
CCCCC(C)=O | inactive | inactive | inactive | inactive | – | –
CCC(=O)O | inactive | inactive | inactive | inactive | – | –
CCCCC(=O)O | inactive | inactive | inactive | inactive | inactive | –
CCCCCC(=O)CC | inactive | inactive | inactive | inactive | – | –
CCCCCCCCCO | inactive | inactive | inactive | inactive | inactive | –
CCCCCCC(C=O)=Cc1ccccc1 | inactive | – | inactive | – | – | –
CC(CC=O)CCCC(C)(C)O (centres undefined) | inactive | – | inactive | – | – | –
CCN(CC)CC | inactive | – | inactive | – | – | –
C=C(C)C1CCC(C)C(O)C1 (centres undefined) | inactive | – | inactive | – | – | –
CCC=CCCCCC=O | inactive | – | active | – | – | –
CCCCCCO | inactive | inactive | inactive | active | inactive | –

SMILES | odorant receptor agonist call [1] | odorant receptor agonist call [2] | odorant receptor agonist call [3] | odorant receptor agonist call [4] | odorant receptor agonist call [5] | odorant receptor agonist call [6]
CNc1ccccc1C(=O)OC | inactive | – | inactive | – | – | –
OCCCCCCCCCO | inactive | – | inactive | – | – | –
Cc1ccc2c(c1)OCC(=O)CO2 | inactive | – | inactive | – | – | –
CC(C)CS | inactive | – | inactive | – | – | –
Cc1ccc(OC(=O)C(C)C)cc1 | inactive | – | inactive | – | – | –
COC(OC)c1ccccc1 | inactive | – | inactive | – | – | –
CC1CCC(C(C)C)C(=O)C1 (centres undefined) | inactive | – | inactive | – | – | –
CC(=O)C1(C)CC2=C(CCCC2(C)C)CC1C (centres undefined) | inactive | – | inactive | – | – | –
CC=Cc1ccc(OC)cc1 | inactive | – | inactive | – | – | –
CCCCCC(=Cc1ccccc1)C(OC)OC | inactive | – | inactive | – | – | –
O=C(O)CCCCCCCCC(=O)O | inactive | – | inactive | – | – | –
O=C([O-])CCCCCCC(=O)[O-].[H+].[H+] | inactive | – | inactive | – | – | –
CCCCCCCO | inactive | inactive | inactive | active | inactive | –
CC(=O)C=CC1=C(C)CCCC1(C)C | inactive | – | inactive | – | – | –
CCCO | inactive | – | inactive | – | – | –
C=C(C)C1CC=C(C)CC1 (centres undefined) | inactive | – | inactive | – | – | –
CCCCCCCCO | inactive | active | inactive | inactive | inactive | –
CCCCCCCCCC=CC=O | inactive | – | inactive | – | – | –
CC(C)CCN | inactive | – | inactive | – | – | –
